This note sets out measurements from ChEMBL document CHEMBL3046221, “Asymmetric chloronicotinyl insecticide, 1-[1-(6-chloro-3-pyridyl)ethyl]-2-nitroiminoimidazolidine: preparation, resolution and biological activities toward insects and their nerve preparations” (Biosci Biotechnol Biochem, 2003).

Assay [1] has as its target T1, Nicotinic acetylcholine receptor alpha 5 subunit (Musca domestica, UniProt A9XFY4).
T1 sequence (A9XFY4 whole entry): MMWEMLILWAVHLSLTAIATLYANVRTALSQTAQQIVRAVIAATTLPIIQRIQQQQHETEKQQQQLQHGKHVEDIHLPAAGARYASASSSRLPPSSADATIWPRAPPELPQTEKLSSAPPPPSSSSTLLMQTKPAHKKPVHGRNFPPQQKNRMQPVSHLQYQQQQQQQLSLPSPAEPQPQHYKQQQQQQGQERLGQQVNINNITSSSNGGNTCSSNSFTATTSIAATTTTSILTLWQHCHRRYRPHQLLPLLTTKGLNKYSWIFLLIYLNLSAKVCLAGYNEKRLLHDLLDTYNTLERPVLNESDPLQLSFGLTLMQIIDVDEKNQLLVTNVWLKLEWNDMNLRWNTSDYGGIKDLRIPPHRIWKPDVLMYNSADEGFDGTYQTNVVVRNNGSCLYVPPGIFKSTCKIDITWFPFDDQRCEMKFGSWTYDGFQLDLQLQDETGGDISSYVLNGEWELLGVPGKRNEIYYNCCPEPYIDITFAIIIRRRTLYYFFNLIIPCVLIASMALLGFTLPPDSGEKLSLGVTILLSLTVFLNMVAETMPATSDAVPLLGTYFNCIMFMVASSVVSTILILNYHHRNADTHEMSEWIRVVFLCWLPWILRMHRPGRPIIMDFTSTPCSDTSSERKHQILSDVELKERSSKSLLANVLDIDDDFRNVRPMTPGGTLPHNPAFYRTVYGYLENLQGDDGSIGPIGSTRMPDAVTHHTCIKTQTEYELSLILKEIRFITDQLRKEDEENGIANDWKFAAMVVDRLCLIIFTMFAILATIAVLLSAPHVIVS
Nature of the assay: Displacement of [3HIMI from nicotinic acetylcholine receptor in Musca domestica (house fly) head membranes incubated for 60 min by liquid scintillation counting method. The arrangement: species or system Membrane. A digest of the protocol:
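Housefly heads homogenized in pH 7.4 phosphate/sucrose/EDTA buffer; 700 g and 125,000 g spins; pellet resuspended in pH 7.4 phosphate, 50 mM NaCl, 0.1% Triton X-100. Membranes (3 mg/ml protein) preincubated with compound in DMSO 3-5 min at 24°C, then [3H]imidacloprid 10 nM final, 60 min at 24°C. GF/B filtration; IC50 for inhibition of specific binding.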

For assay [2], the system named is Musca domestica. Briefly: Insecticidal activity against female Musca domestica (house fly) administered through injection into dorsal side of thorax measured 1 hr post dose. Type of assay: functional.
The next assay has as its system Periplaneta americana. Nature of the assay: Neuroblocking potency against Periplaneta americana (American cockroach) abdominal central nerve cord assessed as compound concentration at which the frequency first reduced below 10 counts/30 secs […] by electrophysiologt method. It is filed as functional.
In assay [3] the test system is Musca domestica. Briefly: Insecticidal activity against female Musca domestica (house fly) administered through injection into dorsal side of thorax pre-treated with 0.2% w/v NIA and 0.2% w/v PB before compound injection measured 1 hr post dose. It is filed as functional. A digest of the protocol: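 Female houseflies anesthetized with CO2 were given 1 µl methanol with NIA 0.2% and PB 0.2% (w/v) topically on the abdomen. After 1 h at 25°C, 0.22 µl of compound in 50% aqueous ethanol at various concentrations was injected. Dead or paralyzed flies were counted 1 h later at 25°C, and ED50 (mol/insect) was derived by probit analysis.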

In assay [1], `Clc1ccc([C@H]2C[C@@H]3CC[C@H]2N3)cn1` [(-)-EPIBATIDINE] returned a half-maximal inhibitory concentration (IC50) of 1.34 µM.
Take `CC(c1ccc(Cl)nc1)N1CCN/C1=N\[N+](=O)[O-]` (racemic) [(R,S)-METHYL-IMIDACLOPRID]: the values for the ED50 in the assay with Musca domestica [2] and in the assay on Musca domestica [3] were 26 fmol and 1.7 fmol, respectively. The Activity with Periplaneta americana is 15 µM. Besides, in assay [1], the IC50 was 0.21 µM.
`CN1CCC[C@@H]1c1cccnc1` [R-NICOTINE]: in assay [1], the IC50 is 422 µM.
For `C[C@@H](c1ccc(Cl)nc1)N1CCN/C1=N\[N+](=O)[O-]` [(S)-METHYL-IMIDACLOPRID], the ED50 in the assay with Musca domestica [2] came out at 45 fmol; with Musca domestica [3], 1.1 fmol. In addition, the Activity in the assay on Periplaneta americana amounted to 5.9 µM. In assay [1], this compound gave an IC50 of 0.19 µM.
For `O=[N+]([O-])/N=C1\NCCN1Cc1ccc(Cl)nc1` [IMIDACLOPRID], the ED50 is given as 2.2 fmol in the assay with Musca domestica [2] and 0.26 fmol in the assay on Musca domestica [3]. The Activity in the assay with Periplaneta americana was 2.3 µM.
In assay [1], `CN1CCC[C@H]1c1cccnc1` [NICOTINE] had an IC50 of 11.9 µM.
Same read-out and setting: to `Clc1ccc([C@@H]2C[C@H]3CC[C@@H]2N3)cn1` [(+)-EPIBATIDINE] belongs 2.79 µM.
For the compound `C[C@H](c1ccc(Cl)nc1)N1CCN/C1=N\[N+](=O)[O-]` [(R)-METHYL-IMIDACLOPRID], the ED50 in the assay with Musca domestica [2] worked out at 55 fmol; in the assay on Musca domestica [3], 2.3 fmol. The Activity in the assay on Periplaneta americana is 73 µM. In assay [1], this compound showed a half-inhibitory concentration (IC50) of 0.95 µM.
